Results: publication PMC7701984 (Journal of medicinal chemistry, 2019)
Marks after values point to notes of the source that are not given here. Blank lines part the entries; values can stand above or below the compound they belong to.

Tests used:
wt-BFI domain of BTN3A1 = wt-BFI domain of BTN3A1 (Homo sapiens, UniProt O00481); experiment: GDP-BODIPY fluorescence polarization competitive binding assay, wt-BFI; settings: n ≥ 3
BTN3A1 BFI(R499A) = BTN3A1 BFI(R499A) (Homo sapiens, UniProt O00481, R499A); experiment: GDP-BODIPY fluorescence polarization competitive binding assay, BFI; settings: n ≥ 3
Vγ9Vδ2 T cells [1] = experiment: Vγ9Vδ2 T cell proliferation assay; format: cell-based, human; settings: for T cell expansion above non-stimulated baseline: positive controls at 0.1 μM; for signs of Vγ9Vδ2 T cell stimulation: proliferation assay, Supplemental Figure S1C–D
BTN3A1 BFI(R442A) = BTN3A1 BFI(R442A) (Homo sapiens, UniProt O00481, R442A); experiment: GDP-BODIPY fluorescence polarization competitive binding assay, BFI; settings: n ≥ 3
BTN3A1 BFI(W421A) = BTN3A1 BFI(W421A) (Homo sapiens, UniProt O00481, W421A); experiment: as above; settings: n ≥ 3
BTN3A1 BFI(R448A) = BTN3A1 BFI(R448A) (Homo sapiens, UniProt O00481, R448A); experiment: as above; settings: n ≥ 3
BFI = settings: read-out: ITC Kd for BFI; previous ITC experiments; cited from earlier work
BTN3A1 BFI(M424A) = BTN3A1 BFI(M424A) (Homo sapiens, UniProt O00481, M424A); experiment: GDP-BODIPY fluorescence polarization competitive binding assay, BFI; settings: n ≥ 3, ambiguous, approximate slope estimated by GraphPad
[2] = system: Human PBMCs containing naïve Vγ9Vδ2 T cells; experiment: IFN-γ production of PBMCs by ELISA; format: cell-based; settings: for EC50: Homo sapiens, PBMC, 48 h, read-out: IFN-γ EC50 (μM) with 95% CI
Vγ9Vδ2 T cells [3] = settings: read-out: Proliferation EC50 (μM) with 95% CI; footnote a; ref Hsiao 2014; cited from earlier work
BTN3A1 = settings: previously reported ITC experiments; no reference given; cited from earlier work
[4] = system: peripheral blood mononuclear cells (PBMCs); experiment: Ligand uptake: disappearance of prodrug from media incubated with PBMCs; format: in vitro ADME; settings: 10 μM with PBMCs, 24 hours, 37 °C
Method in brief: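 PBMCs at 1,000,000 cells/mL in T cell media were incubated at 37 °C with test prodrug at 10 μM final, or with media alone. Samples were taken at 0, 6, 24 and 48 h and spun. The supernatant was mixed with acetonitrile, re-spun and stored at −20 °C. UPLC-MS used a C18 column with a 25–80% acetonitrile gradient over 8 min. The integrated molecular-ion signal was expressed relative to t = 0.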

[5] = dose-response, 48 hours, concentration not given

Sequence of BTN3A1 BFI(R499A) (O00481 272-513 R499A limits assumed): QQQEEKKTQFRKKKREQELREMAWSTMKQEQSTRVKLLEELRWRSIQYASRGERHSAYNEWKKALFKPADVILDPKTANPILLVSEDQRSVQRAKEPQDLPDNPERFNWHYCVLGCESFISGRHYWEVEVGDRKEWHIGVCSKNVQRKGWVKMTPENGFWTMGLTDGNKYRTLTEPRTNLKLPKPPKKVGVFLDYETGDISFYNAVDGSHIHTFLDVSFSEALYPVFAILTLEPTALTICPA
Sequence of wt-BFI domain of BTN3A1 (O00481 272-513 limits assumed): as the sequence (O00481 272-513 R499A limits assumed) above, with A228R counted along it
Sequence of BTN3A1 BFI(R442A) (O00481 272-513 R442A limits assumed): as the sequence (O00481 272-513 R499A limits assumed) above, with R171A, A228R counted along it
Sequence of BTN3A1 BFI(R448A) (O00481 272-513 R448A limits assumed): as the sequence (O00481 272-513 R499A limits assumed) above, with R177A, A228R counted along it
Sequence of BTN3A1 BFI(W421A) (O00481 272-513 W421A limits assumed): as the sequence (O00481 272-513 R499A limits assumed) above, with W150A, A228R counted along it
Sequence of BTN3A1 BFI(M424A) (O00481 272-513 M424A limits assumed): as the sequence (O00481 272-513 R499A limits assumed) above, with M153A, A228R counted along it

Probe displacement (mP) range with 95% CI (wt-BFI domain of BTN3A1): 30.6 (25 – 36) mP
Probe displacement (mP) range with 95% CI (BTN3A1 BFI(R499A)): 55.0 (21 – 78) ^* mP
Probe displacement (mP) range with 95% CI (BTN3A1 BFI(R442A)): 19.4 (13 – 26) mP
Probe displacement (mP) range with 95% CI (BTN3A1 BFI(W421A)): 56.7 (40 – 73) ^* mP
Probe displacement (mP) range with 95% CI (BTN3A1 BFI(R448A)): 26.2 (12 – 40) mP
Probe displacement (mP) range with 95% CI (BTN3A1 BFI(M424A)): 59.1^a (38 – 81) ^* mP
Compound: C/C(=C\COP(=O)(O)OP(=O)(O)O)CO [Compound 1, (E)-4-hydroxy-3-methyl-but-2-enyl diphosphate]
T cell expansion above non-stimulated baseline (Vγ9Vδ2 T cells [1]): significantly expanded T cells
Kd (BFI): 2.36 µM

Compound: O=P(O)(O)C(O)(Cn1ccnc1)P(=O)(O)O [Compound 4, zoledronate]
stimulation of IFN-γ production [2, 5]: Neither zoledronate (4) nor sodium diphosphate stimulated IFN-γ production

Compound: C/C(=C\CCP(=O)(O)O)CO [Compound 5]
EC50 (Vγ9Vδ2 T cells [3]): 4 µM
ITC dissociation constant (Kd) (BTN3A1): not calculable

parent ion detected in media relative to t = 0 [4]: less than 1%
Compound: C/C(=C\CCP(=O)(OCOC(=O)C(C)(C)C)OCOC(=O)C(C)(C)C)CO [Compound 6]
T cell expansion above non-stimulated baseline (Vγ9Vδ2 T cells [1]): significantly expanded T cells

Compound: C/C(=C\CCP(=O)(O)CP(=O)(O)O)CO [Compound 7]
stimulation of IFN-γ production at 100 μM ([2]; 100 μM, 48 hours): did stimulate IFN-γ production
EC50 [2]: > 100 µM

Compound: C/C(=C\CCP(=O)(CP(=O)(OCOC(=O)C(C)(C)C)OCOC(=O)C(C)(C)C)OCOC(=O)C(C)(C)C)CO (centres unmarked) [Compound 8]
IFN-γ potency of prodrug 8 relative to its salt 7 [2]: 100 times
EC50 [2]: > 1 µM

parent ion detected in media relative to t = 0 [4]: less than 1%
Compound: C/C(=C\CCCCP(=O)(OCOC(=O)C(C)(C)C)OCOC(=O)C(C)(C)C)CO [Compound 11, (E)-(((7-hydroxy-6-methylhept-5-en-1-yl)phosphoryl)bis(oxy))bis(methylene) bis(2,2-dimethylpropanoate)]
stimulation of IFN-γ production ([2]; concentrations up to 100 μM, 48 hours): did not stimulate
stimulation of T cell proliferation (Vγ9Vδ2 T cells [1]; concentrations up to 100 μM): neither prodrug 11 nor salt 10 (Supplemental Figure S1B) stimulated T cell proliferation

Compound: CC(C)=CCCCCP(=O)(OCOC(=O)C(C)(C)C)OCOC(=O)C(C)(C)C [Compound 14, (((6-Methylhept-5-en-1-yl)phosphoryl)bis(oxy))bis(methylene) bis(2,2-dimethylpropanoate)]
signs of Vγ9Vδ2 T cell stimulation (Vγ9Vδ2 T cells [1]): neither intermediate 14 nor 15 displayed signs of Vγ9Vδ2 T cell stimulation

Compound: COP(=O)(CCCC/C=C(\C)CO)OC [Compound 15, Dimethyl (E)-(7-hydroxy-6-methylhept-5-en-1-yl) phosphonate]
signs of Vγ9Vδ2 T cell stimulation (Vγ9Vδ2 T cells [1]): neither intermediate 14 nor 15 displayed signs of Vγ9Vδ2 T cell stimulation

Compound: O=P([O-])([O-])OP(=O)([O-])[O-].[Na+].[Na+].[Na+].[Na+] [NaPP, sodium diphosphate]
stimulation of IFN-γ production [2, 5]: Neither zoledronate (4) nor sodium diphosphate stimulated IFN-γ production
